Key:
Cynomolgus monkey [1] = assay: Ratio of uptake in thalamus to cerebellum of anesthetized cynomolgus monkey after 65 mins; type: ADME, organism-based; settings: in vivo
Method in brief: (§1)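 Baseline microPET (Concorde P4) in anesthetized cynomolgus monkey after injection of the [11C]-labelled tracer. Regional time-activity curves were taken, and each region's uptake was divided by cerebellum uptake (low-SERT reference) at 65, 85 and 105 min postinjection.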

Cynomolgus monkey [2] = assay: Uptake in anesthetized cynomolgus monkey midbrain after 95.0 mins; type: ADME, organism-based; settings: in vivo
Method in brief: (§2)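 Baseline microPET scan (P4 scanner) of anesthetized cynomolgus monkeys after injection of the carbon-11 labelled nortropane tracer. Two baseline studies were run per tracer. Radioactivity was followed over time in regional brain time-activity curves.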

Cynomolgus monkey [3] = assay: Uptake in anesthetized cynomolgus monkey caudate after 9.5 mins; type: ADME, organism-based, Caudate nucleus; settings: in vivo
Method in brief: (§3)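 Baseline microPET (Concorde P4) regional brain time-activity curves in anesthetized cynomolgus monkey following injection of the [11C]-labelled tracer, with radioactivity followed over the scan.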

Cynomolgus monkey [4] = assay: Uptake in anesthetized cynomolgus monkey midbrain after 15.5 mins; type: ADME, organism-based; settings: in vivo; method in brief: as §2
Cynomolgus monkey [5] = assay: Uptake in anesthetized cynomolgus monkey medulla after 105.0 mins; type: ADME, organism-based, Medulla of organ; settings: in vivo, 1.75 h; method in brief: as §2
Cynomolgus monkey [6] = assay: Uptake in anesthetized cynomolgus monkey cerebellum after 0.5 mins; type: ADME, organism-based; settings: in vivo; method in brief: as §3
Cynomolgus monkey [7] = assay: Uptake in anesthetized cynomolgus monkey putamen after 45.0 mins; type: ADME, organism-based; settings: in vivo, 0.75 h
Method in brief: (§4)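 Baseline microPET (Concorde P4) scan in anesthetized cynomolgus monkeys after injection of the carbon-11 labeled tracer, with no chase drug. Regional brain time-activity curves were followed over the scan. Tracer radiochemical purity and specific activity were determined by analytical HPLC at the time of injection.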

Cynomolgus monkey [8] = assay: Uptake in anesthetized cynomolgus monkey frontal after 27.5 mins; type: ADME, organism-based, Frontal cortex; settings: in vivo; method in brief: as §2
Cynomolgus monkey [9] = assay: Uptake in anesthetized cynomolgus monkey occipital after 22.5 mins; type: ADME, organism-based, Occipital cortex; settings: in vivo, 0.375 h; method in brief: as §2
Cynomolgus monkey [10] = assay: Uptake in anesthetized cynomolgus monkey pons after 0.5 mins; type: ADME, organism-based; settings: in vivo; method in brief: as §2
Cynomolgus monkey [11] = assay: Uptake in anesthetized cynomolgus monkey frontal after 15.5 mins; type: ADME, organism-based, Frontal cortex; settings: in vivo; method in brief: as §2
Cynomolgus monkey [12] = assay: Uptake in anesthetized cynomolgus monkey pons after 9.5 mins; type: ADME, organism-based; settings: in vivo
Method in brief: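 Carbon-11 labelled tracer injected into anesthetized cynomolgus monkeys under baseline conditions. Regional brain radioactivity was followed by microPET (Concorde microPET P4) and expressed as time-activity curves for the brain regions. Two baseline studies were run per tracer. Tracer radiochemical purity and specific activity were determined by analytical HPLC at the time of injection.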

Cynomolgus monkey [13] = assay: Uptake in anesthetized cynomolgus monkey putamen after 6.5 mins; type: ADME, organism-based; settings: in vivo; method in brief: as §4
Cynomolgus monkey [14] = assay: Ratio of uptake in putamen to cerebellum of anesthetized cynomolgus monkey after 65 mins; type: ADME, organism-based; settings: in vivo; method in brief: as §1
Cynomolgus monkey [15] = assay: Uptake in anesthetized cynomolgus monkey medulla after 35.0 mins; type: ADME, organism-based, Medulla of organ; settings: in vivo; method in brief: as §2
Cynomolgus monkey [16] = assay: Uptake in anesthetized cynomolgus monkey thalamus after 3.5 mins; type: ADME, organism-based; settings: in vivo; method in brief: as §4
Cynomolgus monkey [17] = assay: Uptake in anesthetized cynomolgus monkey putamen after 15.5 mins; type: ADME, organism-based; settings: in vivo; method in brief: as §4
Cynomolgus monkey [18] = assay: Uptake in anesthetized cynomolgus monkey midbrain after 115.0 mins; type: ADME, organism-based; settings: in vivo; method in brief: as §2
Cynomolgus monkey [19] = assay: Ratio of uptake in midbrain to cerebellum of anesthetized cynomolgus monkey after 105 mins; type: ADME, organism-based; settings: in vivo, 1.75 h; method in brief: as §1
Cynomolgus monkey [20] = assay: Uptake in anesthetized cynomolgus monkey medulla after 4.5 mins; type: ADME, organism-based, Medulla of organ; settings: in vivo, 0.075 h; method in brief: as §2
Cynomolgus monkey [21] = assay: Uptake in anesthetized cynomolgus monkey medulla after 22.5 mins; type: ADME, organism-based, Medulla of organ; settings: in vivo, 0.375 h; method in brief: as §2
Cynomolgus monkey [22] = assay: Ratio of uptake in occipital to cerebellum of anesthetized cynomolgus monkey after 65 mins; type: ADME, organism-based; settings: in vivo; method in brief: as §1
Cynomolgus monkey [23] = assay: Ratio of uptake in pons to cerebellum of anesthetized cynomolgus monkey after 85 mins; type: ADME, organism-based; settings: in vivo; method in brief: as §1
Cynomolgus monkey [24] = assay: Uptake in anesthetized cynomolgus monkey medulla after 45.0 mins; type: ADME, organism-based, Medulla of organ; settings: in vivo, 0.75 h; method in brief: as §2
Cynomolgus monkey [25] = assay: Uptake in anesthetized cynomolgus monkey caudate after 35.0 mins; type: ADME, organism-based, Caudate nucleus; settings: in vivo; method in brief: as §3
Cynomolgus monkey [26] = assay: Ratio of uptake in thalamus to cerebellum of anesthetized cynomolgus monkey after 105 mins; type: ADME, organism-based; settings: in vivo, 1.75 h; method in brief: as §1
Cynomolgus monkey [27] = assay: Uptake in anesthetized cynomolgus monkey caudate after 2.5 mins; type: ADME, organism-based, Caudate nucleus; settings: in vivo; method in brief: as §3
Cynomolgus monkey [28] = assay: Ratio of uptake in frontal to cerebellum of anesthetized cynomolgus monkey after 65 mins; type: ADME, organism-based; settings: in vivo; method in brief: as §1
Cynomolgus monkey [29] = assay: Ratio of uptake in midbrain to cerebellum of anesthetized cynomolgus monkey after 85 mins; type: ADME, organism-based; settings: in vivo; method in brief: as §1
Cynomolgus monkey [30] = assay: Uptake in anesthetized cynomolgus monkey caudate after 27.5 mins; type: ADME, organism-based, Caudate nucleus; settings: in vivo; method in brief: as §3
Cynomolgus monkey [31] = assay: Uptake in anesthetized cynomolgus monkey midbrain after 6.5 mins; type: ADME, organism-based; settings: in vivo; method in brief: as §2
Cynomolgus monkey [32] = assay: Uptake in anesthetized cynomolgus monkey putamen after 35.0 mins; type: ADME, organism-based; settings: in vivo; method in brief: as §4
Cynomolgus monkey [33] = assay: Uptake in anesthetized cynomolgus monkey midbrain after 45.0 mins; type: ADME, organism-based; settings: in vivo, 0.75 h; method in brief: as §2
Cynomolgus monkey [34] = assay: Uptake in anesthetized cynomolgus monkey medulla after 6.5 mins; type: ADME, organism-based, Medulla of organ; settings: in vivo; method in brief: as §2
Cynomolgus monkey [35] = assay: Uptake in anesthetized cynomolgus monkey cerebellum after 3.5 mins; type: ADME, organism-based; settings: in vivo; method in brief: as §3
Cynomolgus monkey [36] = assay: Uptake in anesthetized cynomolgus monkey putamen after 85.0 mins; type: ADME, organism-based; settings: in vivo; method in brief: as §4
Cynomolgus monkey [37] = assay: Uptake in anesthetized cynomolgus monkey occipital after 0.5 mins; type: ADME, organism-based, Occipital cortex; settings: in vivo; method in brief: as §2
Cynomolgus monkey [38] = assay: Uptake in anesthetized cynomolgus monkey pons after 75.0 mins; type: ADME, organism-based; settings: in vivo, 1.25 h; method in brief: as §4
Cynomolgus monkey [39] = assay: Uptake in anesthetized cynomolgus monkey frontal after 22.5 mins; type: ADME, organism-based, Frontal cortex; settings: in vivo, 0.375 h; method in brief: as §2
Cynomolgus monkey [40] = assay: Uptake in anesthetized cynomolgus monkey cerebellum after 95.0 mins; type: ADME, organism-based; settings: in vivo; method in brief: as §3
Cynomolgus monkey [41] = assay: Uptake in anesthetized cynomolgus monkey caudate after 0.5 mins; type: ADME, organism-based, Caudate nucleus; settings: in vivo; method in brief: as §3
Cynomolgus monkey [42] = assay: Uptake in anesthetized cynomolgus monkey putamen after 1.5 mins; type: ADME, organism-based; settings: in vivo, 0.025 h; method in brief: as §4
Cynomolgus monkey [43] = assay: Uptake in anesthetized cynomolgus monkey pons after 3.5 mins; type: ADME, organism-based; settings: in vivo; method in brief: as §4
Cynomolgus monkey [44] = assay: Uptake in anesthetized cynomolgus monkey thalamus after 55.0 mins; type: ADME, organism-based; settings: in vivo; method in brief: as §4
Cynomolgus monkey [45] = assay: Uptake in anesthetized cynomolgus monkey pons after 1.5 mins; type: ADME, organism-based, Macaca mulatta; settings: rhesus monkey, in vivo, 0.025 h; method in brief: as §2
Cynomolgus monkey [46] = assay: Uptake in anesthetized cynomolgus monkey pons after 85.0 mins; type: ADME, organism-based; settings: in vivo; method in brief: as §4
Cynomolgus monkey [47] = assay: Ratio of uptake in medulla to cerebellum of anesthetized cynomolgus monkey after 85 mins; type: ADME, organism-based; settings: in vivo; method in brief: as §1
Cynomolgus monkey [48] = assay: Uptake in anesthetized cynomolgus monkey putamen after 2.5 mins; type: ADME, organism-based; settings: in vivo; method in brief: as §4
Cynomolgus monkey [49] = assay: Uptake in anesthetized cynomolgus monkey putamen after 65.0 mins; type: ADME, organism-based; settings: in vivo; method in brief: as §4
Cynomolgus monkey [50] = assay: Uptake in anesthetized cynomolgus monkey occipital after 4.5 mins; type: ADME, organism-based, Occipital cortex; settings: in vivo, 0.075 h; method in brief: as §2
Cynomolgus monkey [51] = assay: Uptake in anesthetized cynomolgus monkey frontal after 65.0 mins; type: ADME, organism-based, Frontal cortex; settings: in vivo; method in brief: as §2
Cynomolgus monkey [52] = assay: Uptake in anesthetized cynomolgus monkey medulla after 3.5 mins; type: ADME, organism-based, Medulla of organ; settings: in vivo; method in brief: as §2
Cynomolgus monkey [53] = assay: Uptake in anesthetized cynomolgus monkey putamen after 27.5 mins; type: ADME, organism-based; settings: in vivo; method in brief: as §4
Cynomolgus monkey [54] = assay: Uptake in anesthetized cynomolgus monkey cerebellum after 15.5 mins; type: ADME, organism-based, Macaca mulatta; settings: rhesus monkey, in vivo; method in brief: as §3
Cynomolgus monkey [55] = assay: Uptake in anesthetized cynomolgus monkey medulla after 1.5 mins; type: ADME, organism-based, Medulla of organ; settings: in vivo, 0.025 h; method in brief: as §2

[11CH3]OC(=O)[C@@H]1C2CCC(C[C@@H]1c1cccc(/C=C/I)c1)N2 (stereo not given in full)
Ratio (Cynomolgus monkey [1]): 1.6
Drug uptake (Cynomolgus monkey [2]): 7.11
Drug uptake (Cynomolgus monkey [3]): 4.12
Drug uptake (Cynomolgus monkey [4]): 6.42
Drug uptake (Cynomolgus monkey [5]): 6.25
Drug uptake (Cynomolgus monkey [6]): 0.01
Drug uptake (Cynomolgus monkey [7]): 7.16
Drug uptake (Cynomolgus monkey [8]): 4.09
Drug uptake (Cynomolgus monkey [9]): 5.01
Drug uptake (Cynomolgus monkey [10]): 0.01
Drug uptake (Cynomolgus monkey [11]): 3.69
Drug uptake (Cynomolgus monkey [12]): 4.69
Drug uptake (Cynomolgus monkey [13]): 4.68
Ratio (Cynomolgus monkey [14]): 1.6
Drug uptake (Cynomolgus monkey [15]): 7.36
Drug uptake (Cynomolgus monkey [16]): 2.1
Drug uptake (Cynomolgus monkey [17]): 6.17
Drug uptake (Cynomolgus monkey [18]): 7.23
Ratio (Cynomolgus monkey [19]): 2.4
Drug uptake (Cynomolgus monkey [20]): 3.9
Drug uptake (Cynomolgus monkey [21]): 6.95
Ratio (Cynomolgus monkey [22]): 0.9
Ratio (Cynomolgus monkey [23]): 1.6
Drug uptake (Cynomolgus monkey [24]): 7.21
Drug uptake (Cynomolgus monkey [25]): 5.74
Ratio (Cynomolgus monkey [26]): 2.1
Drug uptake (Cynomolgus monkey [27]): 0.89
Ratio (Cynomolgus monkey [28]): 1
Ratio (Cynomolgus monkey [29]): 2
Drug uptake (Cynomolgus monkey [30]): 5.41
Drug uptake (Cynomolgus monkey [31]): 4.97
Drug uptake (Cynomolgus monkey [32]): 7.2
Drug uptake (Cynomolgus monkey [33]): 7.66
Drug uptake (Cynomolgus monkey [34]): 5.28
Drug uptake (Cynomolgus monkey [35]): 2.19
Drug uptake (Cynomolgus monkey [36]): 6.58
Drug uptake (Cynomolgus monkey [37]): 0.01
Drug uptake (Cynomolgus monkey [38]): 5.92
Drug uptake (Cynomolgus monkey [39]): 4.03
Drug uptake (Cynomolgus monkey [40]): 3.46
Drug uptake (Cynomolgus monkey [41]): 0.01
Drug uptake (Cynomolgus monkey [42]): 0.35
Drug uptake (Cynomolgus monkey [43]): 1.79
Drug uptake (Cynomolgus monkey [44]): 7.12
Drug uptake (Cynomolgus monkey [45]): 0.29
Drug uptake (Cynomolgus monkey [46]): 5.86
Ratio (Cynomolgus monkey [47]): 1.8
Drug uptake (Cynomolgus monkey [48]): 1.14
Drug uptake (Cynomolgus monkey [49]): 7.06
Drug uptake (Cynomolgus monkey [50]): 2.44
Drug uptake (Cynomolgus monkey [51]): 3.9
Drug uptake (Cynomolgus monkey [52]): 2.62
Drug uptake (Cynomolgus monkey [53]): 6.94
Drug uptake (Cynomolgus monkey [54]): 5.73
Drug uptake (Cynomolgus monkey [55]): 0.39
